Experimental findings from ChEMBL document CHEMBL1817552, “Isolation, identification, and biological evaluation of HIF-1-modulating compounds from Brazilian green propolis” (Bioorg Med Chem, 2011) are described below.

The source made the active and inactive calls. The rule behind the calls is not given here.

Data set [1] relates to HCT-116. Kind of data set: Cytotoxicity against human HCT116 cells assessed as cell viability under normoxic condition at 50 uM after 7 days by clonogenic assay. It is filed as functional.
In data set [2] the test system is HCT-116. Kind of data set: Cytotoxicity against human HCT116 cells assessed as cell viability under normoxic condition at 50 uM after 24 hrs by MTT assay. Format: functional. (In general: Tetrazolium assays rely on reduction of a dye to a coloured formazan, in cell work by metabolically active cells.)
Data set [3] concerns HCT-116. As to the kind of experiment: Cytotoxicity against human HCT116 cells assessed as cell viability under hypoxic condition at 50 uM after 7 days by clonogenic assay. Format: functional.
Data set [4] in a line: Antiangiogenic activity in 3-day-old embryonated chicken eggs at 300 ng/CAM measured on 7th embryonic day by CAM assay. Format: functional, Gallus gallus, Egg.
Data set [5] concerns HCT-116. Kind of data set: Cytotoxicity against human HCT116 cells assessed as cell viability under hypoxic condition at 50 uM after 24 hrs by MTT assay. It is filed as functional. The method, boiled down: (§1)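 HCT116 cells seeded at 6.0 × 10^3 cells/well in McCoy's 5A with 10% FBS and antibiotics, grown 24 h, then exposed to compound for 24 h under normoxia (20% O2) or hypoxia (1% O2, 94% N2, 5% CO2, 37 °C). MTT 0.5 mg/mL added for 4 h at 37 °C, cells lysed in DMSO, absorbance read at 570 nm. Final DMSO 1.0% (v/v).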

Data set [6] can be described thus: Solubility of the compound in dimethylsulfoxide. It is filed as physicochemical.
Data set [7] deals with HEK293. Kind of data set: Modulation of HIF1 expressed in HEK293 cells assessed as luciferase activity under hypoxic condition at 50 uM after 24 hrs by luminometer analysis relative to hypoxic control. Format: cell-based. The method in brief:
(§2)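 HEK293 stable clone carrying a luciferase reporter driven by a 68-bp ENO1 hypoxia response element upstream of the SV40 promoter, seeded at 8 × 10^4 cells/well. After 24 h, compound added; 1 h later cells moved to 1% O2 hypoxia for 24 h. Luciferase read by luminometer, expressed as ratio to hypoxic control. Final DMSO 0.5%; triplicate wells.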

Data set [8] concerns HCT-116. As to the kind of experiment: Cytotoxicity against human HCT116 cells assessed as cell viability under normoxic condition at 100 uM after 24 hrs by MTT assay. It is filed as functional. The method, boiled down:
as §1

Data set [9] deals with HCT-116. Kind of data set: Cytotoxicity against human HCT116 cells assessed as cell viability under hypoxic condition at 200 uM after 24 hrs by MTT assay. Format: functional. The method in brief: as §1
Data set [10] relates to HCT-116. As to the kind of experiment: Inhibition of HIF1alpha expression in human HCT116 cells under hypoxic condition after 4 hrs by immunoblotting. Format: functional, cell-based. The method in brief: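 HCT116 cells at 4 × 10^6 per dish, grown 24 h, then exposed 4 h under hypoxia (1% O2) or normoxia (20% O2). Lysed on ice in Tris/SDS/deoxycholate buffer with protease and phosphatase inhibitors; 120 µg protein per lane on 7% SDS-PAGE. Probed with mouse anti-human HIF-1α (1:500) and β-actin control; HRP secondary, chemiluminescence quantitation.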

In data set [11] the test system is HCT-116. Kind of data set: Cytotoxicity against human HCT116 cells assessed as cell viability under hypoxic condition at 200 uM after 7 days by clonogenic assay. Format: functional. The method, boiled down:
(§3)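 HCT116 cells plated at 3.0 × 10^2 cells per dish and treated 24 h under normoxia (20% O2) or hypoxia (1% O2). On day 7 colonies were washed with PBS, fixed in methanol 30 min at room temperature, stained with Giemsa over 3 h, then counted.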

Data set [12] deals with T1, Hypoxia inducible factors; HIF-1-alpha, HIF-2-alpha (Homo sapiens) (UniProt Q16665+Q99814). As to the kind of experiment: Inhibition of HIF1-dependent HK2 mRNA expression in human HCT116 cells under hypoxic condition at 50 uM after 24 hrs by RT-PCR analysis. It is filed as cell-based. To be noted: HCT-116. The method, boiled down:
(§4)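 HCT116 cells seeded at 1 × 10^6 per dish in McCoy's 5A/10% FBS, grown 24 h, then treated 24 h under hypoxia (1% O2) or normoxia. Total RNA extracted directly after treatment. Real-time RT-PCR run as 95 °C 30 s, then 40 cycles of 95 °C 5 s and 60 °C 30 s. Normalized to 18S rRNA, relative expression by 2^-ΔΔCT; mean ± SD.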

Data set [13] is described as follows: Modulation of HIF1 expressed in HEK293 cells assessed as luciferase activity under hypoxic condition after 24 hrs by luminometer analysis. Format: cell-based. As to conditions: HEK293, 24 h.
Data set [14] relates to HCT-116. As to the kind of experiment: Cytotoxicity against human HCT116 cells assessed as cell viability under normoxic condition at 200 uM after 7 days by clonogenic assay. It is filed as functional. The method in brief:
as §3

Data set [15] addresses T1, Hypoxia inducible factors; HIF-1-alpha, HIF-2-alpha (Homo sapiens). As to the kind of experiment: Inhibition of HIF1-dependent VEGFA mRNA expression in human HCT116 cells under hypoxic condition at 50 uM after 24 hrs by RT-PCR analysis. Format: cell-based. As to conditions: HCT-116. The method, boiled down:
as §4

The subject of data set [16] is HCT-116. As to the kind of experiment: Cytotoxicity against human HCT116 cells assessed as cell viability under normoxic condition at 200 uM after 24 hrs by MTT assay. It is filed as functional. The method, boiled down: as §1
Data set [17] has as its target T1, Hypoxia inducible factors; HIF-1-alpha, HIF-2-alpha (Homo sapiens). As to the kind of experiment: Inhibition of HIF1-dependent GLUT1 mRNA expression in human HCT116 cells under hypoxic condition at 50 uM after 24 hrs by RT-PCR analysis. It is filed as cell-based. As to conditions: HCT-116. The method in brief:
as §4

Data set [18] deals with HCT-116. Kind of data set: Cytotoxicity against human HCT116 cells assessed as cell viability under normoxic condition after 24 hrs by MTT assay. Format: functional, cell-based. As to conditions: HCT-116, 24 h. The method, boiled down: as §1
The test system of data set [19] is HEK293. Kind of data set: Modulation of HIF1 expressed in HEK293 cells assessed as luciferase activity under hypoxic condition at 30 uM after 24 hrs by luminometer analysis relative to hypoxic control. It is filed as cell-based. The method in brief:
as §2

On to `COc1ccc(-c2oc3cc(O)cc(O)c3c(=O)c2O)cc1` [KAEMPFERIDE], for which the Activity in the data set with HCT-116 [1] was found to be 79.9%; in the data set with HCT-116 [2], 102.5%; in the data set with HCT-116 [3] it was 87.6%; in the data set on HCT-116 [5], 173.3%. The “inhibition (INH)” value in data set [4] is given as 39.5%.
As to `C=C(C)[C@@H]1CC[C@]2(C)CC[C@]3(C)[C@H](CC[C@@H]4[C@@]5(C)CC[C@H](OC(=O)C[C@H](O)CCCCCCCCCCCCC)C(C)(C)[C@@H]5CC[C@]43C)[C@@H]12`, the solubility result in [6] was “Insoluble”.
Regarding `COc1ccc(/C=C/C(=O)O)cc1CC=C(C)C`, in the data set on HEK293 [7], the Ratio worked out at 0.82. For the same compound, the Activity in the data set with HCT-116 [8] is 95.7%.
With `C=CCc1cc(/C=C/C(=O)O)ccc1O`, the Ratio with HEK293 [7] came out at 0.9. Moreover, in the data set with HCT-116 [8], the Activity worked out at 98.4%.
For orientation: IC50 means the midpoint of a concentration-inhibition curve. Take `CC(C)=CCc1cc(/C=C/C(=O)O)ccc1OC(=O)CCc1ccccc1` [BACCHARIN]: the Activity is 69.4% in the data set with HCT-116 [9], 74% with HCT-116 [11], 74.8% in the data set on HCT-116 [14] and 58.2% in the data set with HCT-116 [16]. For the same compound, the Ratio with HEK293 [7] was 0.52. For the same compound, the inhibition entry with HCT-116 [10] is “Dose-dependent effect”. For the same compound, the inhibition result in [12], in data set [15] and in data set [17] was “Active” each time. Besides, the IC50 in data set [13] turned out to be 77.4 µM. Besides, in data set [4], the “inhibition (INH)” value is reported as 83.2%.
Consider `O=C(O)/C=C/c1ccc(O)cc1` [COUMARIC ACID], for which, in the data set with HEK293 [7], the Ratio came to 0.93. Moreover, the Activity in the data set on HCT-116 [8] stood at 99.3%.
For `CC(C)=CCc1cc(/C=C/C(=O)O)cc(CC=C(C)C)c1O` [ARTEPILLIN], the Ratio with HEK293 [7] is 1.09. In addition, the “inhibition (INH)” value in data set [4] is reported as 80.9%. The Activity in the data set with HCT-116 [16] is 53.3%.
Consider `COC(=O)/C=C/c1ccc(O)c(CC=C(C)C)c1` [PLICATIN B], for which, in the data set with HCT-116 [18], the IC50 was found to be 10.6 µM.
Regarding `O=C(O)/C=C/c1ccc(OC(=O)CCc2ccccc2)cc1`, in the data set on HEK293 [7], the Ratio is 1.08.
On to `CC(C)(C)c1cc(/C=C/C(=O)O)cc(C(C)(C)C)c1O`, for which the Ratio in the data set with HEK293 [7] was found to be 0.77. In addition, in the data set with HCT-116 [8], the Activity turned out to be 108.4%.
With `COC(=O)/C=C/c1ccc(OC)c(CC=C(C)C)c1` [PALICATIN B METHYL ETHER], in the data set on HEK293 [19], the Ratio came to 1.17. Besides, the IC50 in the data set on HCT-116 [18] is 37.6 µM.
For the compound `CC(C)=CCc1cc(/C=C/C(=O)O)ccc1O` [DRUPANIN], the Activity in the data set on HCT-116 [9] was found to be 146%; in the data set with HCT-116 [11] it was 101.2%; in the data set on HCT-116 [14], 105.8%; in the data set with HCT-116 [16], 127.1%. Further, the Ratio in the data set on HEK293 [7] is 0.36. Also, the inhibition result in the data set with HCT-116 [10] was “Dose-dependent effect”. The inhibition entry in [12], in [15] and in data set [17] was “Active” throughout. Moreover, the IC50 in data set [13] is 25.6 µM. Moreover, the “inhibition (INH)” value in data set [4] is given as 84.3%.
Turning to `COc1ccc(-c2oc3cc(O)c(OC)c(O)c3c(=O)c2O)cc1` [BETULETOL], the Activity was 96.8% with HCT-116 [1], 69% with HCT-116 [2], 90.3% in the data set on HCT-116 [3] and 86.8% in the data set with HCT-116 [5]. The “inhibition (INH)” value in [4] is on record as 46.7%.
